Series [1] concerns the target cGMP-inhibited 3',5'-cyclic phosphodiesterase 3A (Homo sapiens, UniProt Q14432). The experiment in a line: Inhibitory concentration required to inhibit human phosphodiesterase 3A expressed in Escherichia coli. The method, boiled down: (§1)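 PDE3A and PDE3B made in E. coli BL21(DE3) pLysS after IPTG induction. Soluble extract ammonium sulfate-precipitated (50% saturation), dialysed, partially purified on DEAE Sepharose with a 70–250 mM NaCl gradient. IC50 is the mean of two or more experiments.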

For series [2], the target named is cGMP-inhibited 3',5'-cyclic phosphodiesterase 3B (Homo sapiens, UniProt Q13370). Briefly: Inhibitory concentration required to inhibit human phosphodiesterase 3B expressed in Escherichia coli. The method, boiled down: as §1
Chain of cGMP-inhibited 3',5'-cyclic phosphodiesterase 3B (Q13370 whole entry): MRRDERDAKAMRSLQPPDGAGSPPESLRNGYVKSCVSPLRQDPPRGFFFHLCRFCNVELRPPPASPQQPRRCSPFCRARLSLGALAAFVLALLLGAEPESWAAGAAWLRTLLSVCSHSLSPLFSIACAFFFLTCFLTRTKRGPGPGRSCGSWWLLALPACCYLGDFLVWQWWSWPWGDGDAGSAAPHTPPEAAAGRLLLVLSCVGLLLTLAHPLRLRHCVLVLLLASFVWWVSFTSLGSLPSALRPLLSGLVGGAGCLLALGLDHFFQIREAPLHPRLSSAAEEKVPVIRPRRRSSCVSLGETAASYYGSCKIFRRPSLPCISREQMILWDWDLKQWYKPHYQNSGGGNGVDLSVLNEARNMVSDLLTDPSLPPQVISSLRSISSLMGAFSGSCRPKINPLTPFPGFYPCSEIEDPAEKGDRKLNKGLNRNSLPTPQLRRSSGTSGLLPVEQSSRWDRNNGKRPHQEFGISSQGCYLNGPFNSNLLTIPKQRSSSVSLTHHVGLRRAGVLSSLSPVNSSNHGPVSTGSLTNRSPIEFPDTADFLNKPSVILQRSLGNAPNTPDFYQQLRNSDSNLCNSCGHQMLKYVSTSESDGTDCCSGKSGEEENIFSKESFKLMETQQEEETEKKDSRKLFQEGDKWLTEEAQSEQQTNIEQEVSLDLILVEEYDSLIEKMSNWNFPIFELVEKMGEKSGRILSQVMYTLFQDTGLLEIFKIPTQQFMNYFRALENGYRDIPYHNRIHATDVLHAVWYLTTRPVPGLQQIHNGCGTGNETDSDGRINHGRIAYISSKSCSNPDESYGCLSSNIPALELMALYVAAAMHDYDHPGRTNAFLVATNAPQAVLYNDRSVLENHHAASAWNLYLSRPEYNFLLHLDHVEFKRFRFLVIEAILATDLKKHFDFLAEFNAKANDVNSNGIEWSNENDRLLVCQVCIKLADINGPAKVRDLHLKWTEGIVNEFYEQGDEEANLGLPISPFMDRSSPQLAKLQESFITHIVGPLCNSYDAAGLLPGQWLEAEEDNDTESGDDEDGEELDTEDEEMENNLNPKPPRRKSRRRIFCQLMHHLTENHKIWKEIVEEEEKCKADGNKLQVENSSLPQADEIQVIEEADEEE
Series [3] addresses Phosphodiesterase 3 (Homo sapiens) (UniProt Q14432+Q13370). The experiment in a line: Relative inhibition of Phosphodiesterase 3A and Phosphodiesterase 3B. In kind it is protein assay. The method, boiled down:
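PDE3A and PDE3B expressed in E. coli BL21 (DE3) pLysS after IPTG induction, ammonium sulfate precipitated, partially purified on DEAE Sepharose. Activity measured by [3H]cAMP SPA assay in 50 mM Tris pH 7.5, 8.3 mM MgCl2, 1.7 mM EGTA, 10 nM [3H]cAMP, room temperature, 2–15 min. IC50s on each isoform are means of two or more experiments.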

Series [4] in a line: Oral bioavailability was determined in rat after oral administration at a concentration 1 mg/kg. In kind it is ADME, organism-based. The settings on record: in vivo. The method, boiled down: (§2)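 Rats dosed orally at 1.0 mg/kg. Blood levels were measured, and AUC was normalized and compared with iv exposure to give oral bioavailability.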
Series [5] is described as follows: Half life in rat after intravenous administration at a concentration 0.5 mg/kg. In kind it is ADME, organism-based. Further details: dose 0.5 mg/kg, route intravenous. Conditions: in vivo. The method, boiled down: (§3)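 Rat pharmacokinetics after a 0.5 mg/kg intravenous dose; half-life and clearance derived from blood levels.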
Series [6] can be described thus: Plasma clearance in rat after intravenous administration at a concentration 0.5 mg/kg. The class given is ADME, organism-based. Also on record: dose 0.5 mg/kg, route intravenous. The method, boiled down: as §3
For series [7], the system named is Rattus norvegicus. The experiment in a line: Area under curve was determined in rat after oral administration at a concentration 1 mg/kg. The class given is ADME, organism-based. Further details: dose 1 mg/kg, route oral. The settings on record: in vivo. In short, it runs like this:
as §2

Series [8] has as its system Rattus norvegicus. The experiment in a line: In vivo plasma glycerol increase in anesthetized rat at 1 mg/kg iv dose for 60 min. In kind it is functional. The settings on record: 1 h. In short, it runs like this: (§4)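 Anesthetized rats given compound by intravenous infusion (1.0 mg/kg). Plasma glycerol increase over vehicle followed over a 90 min period, with a reading at 60 min taken as an index of lipolysis.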

The subject of series [9] is Rattus norvegicus. Briefly: In vivo plasma glycerol increase in anesthetized rat at 1 mg/kg iv dose for 90 min. In kind it is functional. Conditions: 1 h, in the assay text read “60 min” for “90 min”. In short, it runs like this:
as §4

Series [10] deals with Rattus norvegicus. Briefly: Maximal blood pressure decrease in rats at 0.02 mg/kg dose for 60 min. In kind it is functional. In short, it runs like this:
(§5)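 Anesthetized rats given increasing intravenous doses (0.01–0.1 mg/kg). Mean arterial pressure recorded from 5 min to 60 min post-dose; decrease expressed as percentage.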

Series [11] relates to Rattus norvegicus. The experiment in a line: Maximal blood pressure decrease in rats at 0.1 mg/kg dose for 60 min. In kind it is functional. The method, boiled down:
as §5

For series [12], the system named is Rattus norvegicus. The experiment in a line: Increased metabolic rate in male rats for 8-h period after 10 mg/kg dose. In kind it is functional. In short, it runs like this: (§6)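 Male rats dosed orally at 1, 3 and 10 mg/kg. Metabolic rate monitored over 8 h post-dose and expressed as percentage increase in thermogenesis over the pre-dose rate.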
For series [13], the system named is Rattus norvegicus. Briefly: Increased metabolic rate in male rats for 8-h period after 3 mg/kg dose. In kind it is functional. In short, it runs like this:
as §6

Experimental findings from ChEMBL document CHEMBL1136355, “Benzyl vinylogous amide substituted aryldihydropyridazinones and aryldimethylpyrazolones as potent and selective PDE3B inhibitors” (Bioorg Med Chem Lett, 2003) are described below.

Structures are written as SMILES.

Chain of cGMP-inhibited 3',5'-cyclic phosphodiesterase 3A (Q14432 whole entry): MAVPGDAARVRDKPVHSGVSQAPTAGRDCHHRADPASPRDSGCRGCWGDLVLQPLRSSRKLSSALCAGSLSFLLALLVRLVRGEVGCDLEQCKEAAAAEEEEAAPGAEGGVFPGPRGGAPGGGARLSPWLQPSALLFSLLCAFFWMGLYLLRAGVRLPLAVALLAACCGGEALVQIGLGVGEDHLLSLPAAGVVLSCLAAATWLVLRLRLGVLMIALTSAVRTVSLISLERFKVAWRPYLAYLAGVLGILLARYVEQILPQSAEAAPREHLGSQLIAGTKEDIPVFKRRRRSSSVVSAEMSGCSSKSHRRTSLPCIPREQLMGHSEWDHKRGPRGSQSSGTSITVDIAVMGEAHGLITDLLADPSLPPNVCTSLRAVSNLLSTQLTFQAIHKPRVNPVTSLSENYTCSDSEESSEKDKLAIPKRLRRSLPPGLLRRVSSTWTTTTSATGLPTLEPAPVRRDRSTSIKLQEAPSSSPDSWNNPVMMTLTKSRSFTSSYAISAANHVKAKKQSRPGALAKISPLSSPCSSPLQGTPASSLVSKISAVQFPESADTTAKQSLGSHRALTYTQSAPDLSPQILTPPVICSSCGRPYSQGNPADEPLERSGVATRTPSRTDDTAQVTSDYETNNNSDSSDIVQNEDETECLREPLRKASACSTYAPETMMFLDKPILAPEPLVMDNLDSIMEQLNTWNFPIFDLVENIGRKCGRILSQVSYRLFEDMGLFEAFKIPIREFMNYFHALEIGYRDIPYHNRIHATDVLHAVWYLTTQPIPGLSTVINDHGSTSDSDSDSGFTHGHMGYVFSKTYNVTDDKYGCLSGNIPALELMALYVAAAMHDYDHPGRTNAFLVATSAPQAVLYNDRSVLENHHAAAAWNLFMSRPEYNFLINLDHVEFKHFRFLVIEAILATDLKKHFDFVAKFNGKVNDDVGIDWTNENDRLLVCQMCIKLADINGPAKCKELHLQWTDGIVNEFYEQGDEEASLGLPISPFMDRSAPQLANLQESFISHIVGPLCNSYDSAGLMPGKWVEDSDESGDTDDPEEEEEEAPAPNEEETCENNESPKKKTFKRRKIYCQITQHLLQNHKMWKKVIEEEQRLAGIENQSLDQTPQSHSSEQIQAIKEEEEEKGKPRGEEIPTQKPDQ

Consider `Cc1cc(NC2=C(Cc3ccccc3)C(=O)CCC2)ccc1C1=NNC(=O)C1(C)C`, for which the half-maximal inhibitory concentration (IC50) came out at 38 nM in series [1] and 4.8 nM in [2].
Take `CC1CC(=O)NN=C1c1ccc(NC2=C(Cc3ccc([N+](=O)[O-])cc3)C(=O)CCC2)cc1` (stereo not drawn): the IC50 stood at 24 nM in series [1] and 5.5 nM in series [2].
For `CC1CC(=O)NN=C1c1ccc(NC2=C(Cc3ccccc3)C(=O)CCC2)cc1F` (stereo not drawn), the IC50 worked out at 1.6 nM in [1] and 0.24 nM in series [2].
In series [2], `CN(C(=O)CCCOc1ccc2[nH]c(=O)ccc2c1)C1CCCCC1` [CILOSTAMIDE] had a half-inhibitory concentration (IC50) of 18 nM.
As to `CC1(C)C(=O)NN=C1c1ccc(NC2=C(Cc3ccccc3Cl)C(=O)CCC2)cc1F`, the IC50 in series [1] was found to be 7.2 nM; in series [2] it was 0.53 nM.
`CCc1cc(NC2=C(Cc3ccccc3)C(=O)CCC2)ccc1C1=NNC(=O)CC1C` (stereo not drawn): the IC50 in series [1] was found to be 101 nM; in series [2], 21 nM.
For `Cc1cc(NC2=C(Cc3ccccc3)C(=O)CCC2)ccc1C1=NNC(=O)CC1C` (stereo not drawn), in that order: 22 nM and 2.6 nM.
For `CC1(C)C(=O)NN=C1c1ccc(NC2=C(Cc3cccc([N+](=O)[O-])c3)C(=O)CCC2)cc1F`, the IC50 is 150 nM in series [1] and 4.5 nM in series [2]. In addition, the Selectivity in [3] worked out at 33.
`CC1CC(=O)NN=C1c1ccc(NC2=C(Cc3cccc(I)c3)C(=O)CCC2)cc1` (stereo not drawn): the values for the IC50 in [1] and in series [2] were 0.33 nM and 0.11 nM, respectively.
For the compound `COc1ccccc1CC1=C(Nc2ccc(C3=NNC(=O)CC3C)cc2)CCCC1=O` (stereo not drawn), the 50% inhibitory concentration (IC50) in series [1] was 0.39 nM; in [2], 0.13 nM.
For the compound `CC1(C)C(=O)NN=C1c1ccc(/N=C2\CCCC(O)=C2Cc2cccc(C#N)c2)c(F)c1F`, the half-maximal inhibitory concentration (IC50) is 7.6 nM in series [1] and 0.33 nM in [2]. Besides, the Selectivity in [3] is 23.
Consider `CC1CC(=O)NN=C1c1ccc(NC2=C(Cc3cccc([N+](=O)[O-])c3)C(=O)CCC2)cc1` (stereo not drawn), for which the concentration for half-maximal inhibition (IC50) came to 3.1 nM in series [1] and 0.94 nM in series [2].
For `CC1CC(=O)NN=C1c1ccc(NC2=C(Cc3cccc(F)c3)C(=O)CCC2)cc1` (stereo not drawn), the IC50 in [1] is 2.8 nM; in series [2], 0.7 nM.
As for `CC1(C)C(=O)NN=C1c1ccc(NC2=C(Cc3ccc(F)cc3)C(=O)CCC2)cc1F`, the 50% inhibitory concentration (IC50) came to 63 nM in [1] and 3.1 nM in series [2].
For `CC1(C)C(=O)NN=C1c1ccc(NC2=C(Cc3cccc(F)c3)C(=O)CCC2)cc1F`, in that order: 43 nM and 5.6 nM.
For `C[C@@H]1CC(=O)NN=C1c1ccc(NC(=O)c2ccccc2C(F)(F)F)cc1`, the IC50 was 15 nM in [1] and 5 nM in series [2].
For `Cc1cc(NC2=C(Cc3cccc(C#N)c3)C(=O)CCC2)ccc1C1=NNC(=O)C1(C)C`, the IC50 in series [1] was determined as 130 nM; in series [2] it was 10 nM.
With `CC(=O)Nc1ccc(C2=NNC(=O)C[C@H]2C)cc1`, the concentration for half-maximal inhibition (IC50) amounted to 96 nM in [1] and 37 nM in series [2].
In the case of `COc1ccc(CC2=C(Nc3ccc(C4=NNC(=O)CC4C)cc3)CCCC2=O)cc1` (stereo not drawn), the figures for the IC50 in [1] and in series [2] were 2.3 nM and 0.7 nM, respectively.
Regarding `CC1CC(=O)NN=C1c1ccc(NC2=C(Cc3cccc(Br)c3)C(=O)CCC2)cc1` (stereo not drawn), the figures for the half-inhibitory concentration (IC50) in series [1] and in series [2] were 0.94 nM and 0.3 nM, respectively.
Take `CC1CC(=O)NN=C1c1ccc(NC(=O)OCc2ccccc2)cc1` (stereo not drawn): the concentration for half-maximal inhibition (IC50) in [1] was found to be 2.9 nM; in [2] it was 1 nM.
On to `C[C@@H]1CC(=O)NN=C1c1ccc(NC2=C(Cc3ccccc3)C(=O)CCC2)cc1`, for which the bioavailability in series [4] came out at 61%. In series [5], the half-life was 1 h. Further, the clearance in series [6] came to 0.408 L/h/kg. The compound further returned an AUC in the series with Rattus norvegicus [7] of 3.6 µM·h. In addition, the IC50 in series [1] amounted to 1.3 nM; in series [2], 0.19 nM. Further, the ED50 in the series on Rattus norvegicus [8] and with Rattus norvegicus [9] was 0.6 mg/kg throughout. Also, the values for the Max decrease in the series with Rattus norvegicus [10] and with Rattus norvegicus [11] were 20% and 40%, respectively. For the same compound, the values for the Metabolic rate in the series on Rattus norvegicus [12] and in the series with Rattus norvegicus [13] were 21% and 14%, respectively.
For `Cc1cc(C2=NNC(=O)CC2C)ccc1/N=C1\CCCC(O)=C1Cc1ccccc1` (stereo not drawn), the IC50 in [1] was 3.7 nM; in series [2] it was 0.61 nM.
On to `CC1=C(Nc2ccc(C3=NNC(=O)C[C@H]3C)cc2)CCCC1=O`, for which the values for the IC50 in [1] and in series [2] were 44 nM and 8.8 nM, respectively.
Take `CC1(C)C(=O)NN=C1c1ccc(NC2=C(Cc3ccccc3F)C(=O)CCC2)cc1F`: the figures for the IC50 in [1] and in [2] were 16 nM and 1.1 nM, respectively.
Turning to `CC1CC(=O)NN=C1c1cc(F)c(NC2=C(Cc3ccccc3)C(=O)CCC2)cc1F` (stereo not drawn), the results for the IC50 in series [1] and in series [2] were 1.6 nM and 0.62 nM, respectively.
As to `CC1(C)C(=O)NN=C1c1ccc(NC2=C(Cc3cccc([N+](=O)[O-])c3)C(=O)CCC2)cc1Cl`, the IC50 in series [1] was determined as 550 nM; in [2] it was 30 nM.
For `CCOC(=O)Nc1ccc(C2=NNC(=O)C[C@H]2C)cc1`, in that order: 24 nM and 8.5 nM.
For `CC1CC(=O)NN=C1c1ccc(NC2=C(Cc3ccccc3C(F)(F)F)C(=O)CCC2)cc1` (stereo not drawn), in that order: 0.83 nM and 0.35 nM.
Turning to `CC1(C)C(=O)NN=C1c1ccc(NC2=C(Cc3ccccc3)C(=O)CCC2)cc1`, the results for the 50% inhibitory concentration (IC50) in [1] and in series [2] were 53 nM and 10 nM, respectively.
For `CC1(C)C(=O)NN=C1c1ccc(NC2=C(Cc3ccccc3Cl)C(=O)CCC2)cc1Cl`, in that order: 77 nM and 6.3 nM.
For `CC1CC(=O)NN=C1c1ccc(/N=C2\CCCC(O)=C2Cc2ccccc2)c(F)c1` (stereo not drawn), in that order: 1.2 nM and 0.26 nM.
For `CC1(C)C(=O)NN=C1c1ccc(NC2=C(Cc3cccc(C#N)c3)C(=O)CCC2)cc1F`, the IC50 amounted to 69 nM in series [1] and 3.2 nM in series [2].
In the case of `CC1(C)C(=O)NN=C1c1ccc(NC2=C(Cc3ccccc3)C(=O)CCC2)cc1F`, the values for the IC50 in series [1] and in series [2] were 20 nM and 2.5 nM, respectively.
Turning to `CC1CC(=O)NN=C1c1ccc(NC2=C(Cc3ccccc3)C(=O)CCC2)cc1Cl` (stereo not drawn), the IC50 in series [1] was 46 nM; in series [2], 4.8 nM.
Taken in the same sequence, the figures for `CC1(C)C(=O)NN=C1c1ccc(NC2=C(Cc3c(Cl)cccc3Cl)C(=O)CCC2)cc1F` were 2.2 nM and 0.13 nM.
